Results pooled from the literature.
Protocols differ between the studies behind these lines.
Target: Muscle, skeletal receptor tyrosine-protein kinase (MUSK, Homo sapiens, UniProt O15146)
Residues used in one study (O15146 24-869): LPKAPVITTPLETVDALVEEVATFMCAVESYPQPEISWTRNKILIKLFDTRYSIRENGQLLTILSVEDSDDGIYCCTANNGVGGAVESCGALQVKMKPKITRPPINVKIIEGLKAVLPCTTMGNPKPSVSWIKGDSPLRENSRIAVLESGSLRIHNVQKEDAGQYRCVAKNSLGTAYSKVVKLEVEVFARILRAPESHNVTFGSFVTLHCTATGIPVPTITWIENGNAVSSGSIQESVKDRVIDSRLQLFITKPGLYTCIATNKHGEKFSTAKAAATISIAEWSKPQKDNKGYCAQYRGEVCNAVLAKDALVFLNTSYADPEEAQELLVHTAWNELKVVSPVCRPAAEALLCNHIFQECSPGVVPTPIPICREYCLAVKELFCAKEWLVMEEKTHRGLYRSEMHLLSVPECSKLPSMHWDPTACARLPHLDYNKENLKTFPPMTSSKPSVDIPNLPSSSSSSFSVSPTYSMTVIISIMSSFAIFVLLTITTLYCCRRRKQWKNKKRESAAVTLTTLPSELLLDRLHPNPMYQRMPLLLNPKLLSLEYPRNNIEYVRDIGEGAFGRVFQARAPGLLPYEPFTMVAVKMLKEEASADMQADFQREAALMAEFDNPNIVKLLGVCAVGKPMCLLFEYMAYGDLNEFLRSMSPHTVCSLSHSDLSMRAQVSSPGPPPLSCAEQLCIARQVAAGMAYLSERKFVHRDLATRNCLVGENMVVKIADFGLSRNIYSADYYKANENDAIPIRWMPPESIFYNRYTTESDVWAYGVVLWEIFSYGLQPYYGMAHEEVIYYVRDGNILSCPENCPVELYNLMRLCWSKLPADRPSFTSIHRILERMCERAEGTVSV

| SMILES | assay | conditions | remaining binding |
| --- | --- | --- | --- |
| O=C(c1ccc(Nc2ncc(Cl)c(-c3cc4ccccc4s3)n2)cc1)N1CCC(N2CCCC2)CC1 | binding, competition with immobilised ligand | 1 µM | 24% |
| c1cncc(-c2cccc(Nc3nccc(NC4CCCCC4)n3)c2)c1 | binding, competition with immobilised ligand | 10 µM | 86% |
| O=C(NCC1CCOCC1)c1n[nH]cc1NC(=O)c1c(F)cccc1F | binding, competition with immobilised ligand | 1 µM | 88% |
| COc1cnc(Nc2cccc(S(N)(=O)=O)c2)nc1N1CCN(c2ccccc2)CC1 | binding, competition with immobilised ligand | 1 µM | 97% |
| O=C(NCc1ncc(C(F)(F)F)cc1Cl)c1ccc2c(c1)C1(CCS(=O)(=O)CC1)[C@@H](C1CC1)N2S(=O)(=O)c1ccc(F)cc1 | cell-free assay, competition with immobilised ligand | 1 µM | 79% |
| C[C@@H]1CCN(c2nccc(-c3cnn4ncccc34)n2)C1 | binding | 1 µM | 92% |
| CO[C@@H](C)c1c(Nc2ccc([C@@H](N(C)C(=O)C3CCS(=O)(=O)CC3)C(F)(F)F)cc2)cnc2cc(Cl)nn12 | cell-free assay, competition with immobilised ligand | 1 µM | 88% |
| FC(F)(F)Oc1cccc(-c2cnc3ccc(-c4ccncc4)nn23)c1 | cell-free assay, competition with immobilised ligand | 5 µM | 99% |
| Cc1c(NC(=O)c2cc(C(N)=O)nc3cc(F)ccc23)c(C(F)(F)F)nn1Cc1ccc(C#N)cc1 | cell-free assay, competition with immobilised ligand | 1 µM | 95% |
| C[C@@H](c1ccc(-n2cnc3c(N)ncnc32)cc1)N1CCc2nn(C)c(Cc3ccccc3)c2C1=O | binding, competition with immobilised ligand | 0.1 µM | 68% |
| O=C(c1ccc(Nc2ncc(Cl)c(-c3ccc(Cl)s3)n2)cc1)N1CCC(N2CCCC2)CC1 | binding, competition with immobilised ligand | 1 µM | 57% |
| O=C(NS(=O)(=O)c1ccc(NCC2CCOCC2)c([N+](=O)[O-])c1)c1ccc(N2CCN(Cc3ccc(C(F)(F)F)cc3-c3ccc(Cl)cc3)CC2)cc1Oc1cnc2[nH]ccc2c1 | cell-free assay, competition with immobilised ligand | 1 µM | 98% |
| CN(C)c1ncc(F)c(-c2cnn3ncccc23)n1 | binding | 1 µM | 100% |
| CCS(=O)(=O)c1cc2cc(C[C@](O)(CC(C)(C)c3ccc(F)cc3C(N)=O)C(F)(F)F)[nH]c2cn1 | cell-free assay, competition with immobilised ligand | 1 µM | 94% |
| CN(C)c1nccc(-c2cnc3ncccn23)n1 | binding | 1 µM | 83% |
| CCN1CCN(Cc2ccc(C(=O)Nc3ccc(C)c(Oc4ccc5c(c4)CC(=O)N5)c3)cc2C(F)(F)F)CC1 | binding, competition with immobilised ligand | 1 µM | 100% |
| N[C@H]1CCN(c2nccc(-c3cnn4ncccc34)n2)C1 | binding | 1 µM | 100% |
| COc1cnc(Nc2cccc(S(N)(=O)=O)c2)nc1N1CCN(c2ccccc2)C(=O)C1 | binding, competition with immobilised ligand | 1 µM | 99% |
| Cc1cnn2ncc(-c3ccnc(N(C)C)n3)c2c1 | binding | 1 µM | 79% |
| O=C(c1ccc(Nc2nccc(-c3cc4ccccc4s3)n2)cc1)N1CCC(N2CCCC2)CC1 | binding, competition with immobilised ligand | 1 µM | 72% |
| CN(C)c1nccc(-c2cnn3ncccc23)n1 | binding | 1 µM | 92% |
| CN([C@@H]1CCc2c(CC(=O)O)c3cc(S(C)(=O)=O)ccc3n2C1)S(=O)(=O)c1ccc(F)cc1 | cell-free assay, competition with immobilised ligand | 1 µM | 100% |
